Results on eight compounds are retold here after publication PMC11387822 (Scientific Reports, 2024).

The term IC50 denotes the concentration needed to halve the response being measured. A higher IC50 goes with a need for much substance. One may read the Ki as the equilibrium dissociation constant of an inhibitor or competing ligand from its target. Lower therefore signals a stronger hold on the target.

The structures appear in SMILES notation. “Also recorded” adds a separate entry of the source.

For data set [1], the target named is T1, AChE (Homo sapiens, UniProt P22303). The experiment in a line: In vitro AChE inhibitory activity. It is filed as biochemical. The settings on record: for AChE IC50: mean ± SD (n = 3).
T1 sequence (P22303 32-614): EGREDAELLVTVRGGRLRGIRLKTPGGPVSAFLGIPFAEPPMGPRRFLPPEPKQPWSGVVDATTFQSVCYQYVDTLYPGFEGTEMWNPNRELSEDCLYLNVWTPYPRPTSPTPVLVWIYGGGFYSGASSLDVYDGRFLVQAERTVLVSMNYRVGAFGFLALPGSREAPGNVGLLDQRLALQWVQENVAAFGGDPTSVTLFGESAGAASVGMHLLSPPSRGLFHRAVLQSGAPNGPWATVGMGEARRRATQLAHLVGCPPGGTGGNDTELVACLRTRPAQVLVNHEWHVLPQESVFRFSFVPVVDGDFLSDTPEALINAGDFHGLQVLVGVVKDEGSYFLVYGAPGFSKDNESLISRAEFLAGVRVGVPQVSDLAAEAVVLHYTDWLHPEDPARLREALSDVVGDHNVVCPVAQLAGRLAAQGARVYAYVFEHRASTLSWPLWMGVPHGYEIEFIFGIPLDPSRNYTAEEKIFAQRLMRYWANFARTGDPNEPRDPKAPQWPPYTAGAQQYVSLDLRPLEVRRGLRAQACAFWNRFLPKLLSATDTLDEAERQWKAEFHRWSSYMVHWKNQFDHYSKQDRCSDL
For data set [2], the target named is BuChE (Homo sapiens, UniProt P06276). The experiment in a line: In vitro BuChE inhibitory activity. It counts as biochemical. Conditions: for BuChE IC50: mean ± SD (n = 3).
Sequence of BuChE (P06276 29-602): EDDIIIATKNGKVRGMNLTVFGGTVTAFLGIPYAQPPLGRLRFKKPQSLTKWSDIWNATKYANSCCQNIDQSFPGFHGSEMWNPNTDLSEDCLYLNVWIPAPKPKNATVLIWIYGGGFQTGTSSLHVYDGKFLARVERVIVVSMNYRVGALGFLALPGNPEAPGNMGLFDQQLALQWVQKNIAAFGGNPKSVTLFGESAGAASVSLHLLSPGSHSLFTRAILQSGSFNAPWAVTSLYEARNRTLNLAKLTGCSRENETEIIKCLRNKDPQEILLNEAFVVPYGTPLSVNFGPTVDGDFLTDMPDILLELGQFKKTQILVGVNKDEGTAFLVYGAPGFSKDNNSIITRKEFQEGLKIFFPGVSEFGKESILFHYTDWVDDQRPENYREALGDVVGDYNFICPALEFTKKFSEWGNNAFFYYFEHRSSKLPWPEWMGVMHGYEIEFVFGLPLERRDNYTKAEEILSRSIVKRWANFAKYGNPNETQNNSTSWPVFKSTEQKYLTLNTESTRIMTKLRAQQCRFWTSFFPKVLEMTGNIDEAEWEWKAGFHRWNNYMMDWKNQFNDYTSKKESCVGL
Data set [3] concerns the target BACE1 (Homo sapiens, UniProt P56817). The experiment in a line: BACE1 inhibitory activity, FRET-based assay kit. It counts as biochemical.
The target of data set [4] is T1, AChE. The experiment in a line: Kinetic characterization of AChE inhibition. It counts as biochemical.
The nature of data set [5]: Metal chelating activity by UV-visible spectrometry, mole ratio method. It counts as physicochemical. The settings on record: UV 200-600 nm, methanol, 5d 20 μM, Fe3+ 0-50 μM, 30 min room temperature. An outline of the steps: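 Test compound (20 μM in absolute methanol) was titrated with FeCl3 (0–50 μM Fe3+) and incubated 30 min at room temperature. UV absorption from 200 to 600 nm was recorded with and without Fe3+ in a 1 cm quartz cuvette. Complex stoichiometry was taken from the mole ratio method.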

Sequence of BACE1 (P56817 46-501): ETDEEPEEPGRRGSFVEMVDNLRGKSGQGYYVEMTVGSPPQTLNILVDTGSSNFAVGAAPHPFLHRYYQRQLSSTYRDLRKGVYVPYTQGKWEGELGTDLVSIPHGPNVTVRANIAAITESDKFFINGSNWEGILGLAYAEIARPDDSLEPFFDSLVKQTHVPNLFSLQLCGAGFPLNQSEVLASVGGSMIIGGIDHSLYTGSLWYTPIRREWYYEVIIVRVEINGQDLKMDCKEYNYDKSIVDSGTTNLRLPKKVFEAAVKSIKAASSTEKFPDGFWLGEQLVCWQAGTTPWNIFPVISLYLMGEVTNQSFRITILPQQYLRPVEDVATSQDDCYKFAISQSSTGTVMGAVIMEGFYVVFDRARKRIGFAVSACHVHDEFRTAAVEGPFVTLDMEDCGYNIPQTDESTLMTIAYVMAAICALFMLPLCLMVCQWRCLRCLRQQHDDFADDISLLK

As to `Cn1cc(-c2cc(C(=O)NN=Cc3ccccc3Cl)no2)c2ccccc21` [Compound 5i, N'-(2-Chlorobenzylidene)-5-(1-methyl-1H-indol-3-yl)isoxazole-3-carbohydrazide], in data set [1], the “AChE IC50” value is reported as “no potency”.

Compound `COc1cccc(C=NNC(=O)c2cc(-c3cn(C)c4ccccc34)on2)c1O` [Compound 5g, N'-(2-Hydroxy-3-methoxybenzylidene)-5-(1-methyl-1H-indol-3-yl)isoxazole-3-carbohydrazide] came in with an IC50 in data set [1] of 63.8 ± 4.04 µM.

For the compound `Cn1cc(-c2cc(C(=O)NN=Cc3ccccc3O)no2)c2ccccc21` [Compound 5b, N'-(2-Hydroxybenzylidene)-5-(1-methyl-1H-indol-3-yl)isoxazole-3-carbohydrazide], the IC50 in data set [2] was found to be 92.8 ± 2.29 µM; in data set [3], 2.79 ± 0.52 µM.

Consider `Cn1cc(-c2cc(C(=O)NN=Cc3cccc([N+](=O)[O-])c3)no2)c2ccccc21` [Compound 5k, N'-(3-Nitrobenzylidene)-5-(1-methyl-1H-indol-3-yl)isoxazole-3-carbohydrazide], for which the IC50 in data set [2] amounted to 71.3 ± 0.76 µM.

On to `Cn1cc(-c2cc(C(=O)NN=Cc3ccccc3)no2)c2ccccc21` [Compound 5a, N'-Benzylidene-5-(1-methyl-1H-indol-3-yl)isoxazole-3-carbohydrazide], for which the “AChE IC50” value in data set [1] is “no inhibitory potencies”. Further, the “BuChE IC50” value in data set [2] is recorded as “no inhibitory potencies”.

In the case of `COc1cccc(C=NNC(=O)c2cc(-c3cn(C)c4ccccc34)on2)c1` [Compound 5d, N'-(3-Methoxybenzylidene)-5-(1-methyl-1H-indol-3-yl)isoxazole-3-carbohydrazide], the IC50 in data set [1] is 29.5 ± 0.31 µM; in data set [3] it was 2.85 ± 0.09 µM. In addition, the “BuChE IC50” value in data set [2] is reported as “no notable inhibition; also recorded: no potency”. For the same compound, the affinity in data set [4], expressed as Ki, was 19.3 µM. In data set [4] (Lineweaver-Burk: Km increased, Vmax unchanged), the “inhibition pattern on AChE” value is given as “competitive”. The “metal chelating ability against Fe3+” value in data set [5] is on record as “had biometal chelation ability”.

In the case of `Cn1cc(-c2cc(C(=O)NN=Cc3cccc(Br)c3)no2)c2ccccc21` [Compound 5j, N'-(3-Bromobenzylidene)-5-(1-methyl-1H-indol-3-yl)isoxazole-3-carbohydrazide], in data set [1], the “AChE IC50” value is “no potency”. Besides, in data set [3], the IC50 stood at 1.99 ± 0.15 µM.

Regarding `Cn1cc(-c2cc(C(=O)NN=Cc3ccccc3F)no2)c2ccccc21` [Compound 5h, N'-(2-Fluorobenzylidene)-5-(1-methyl-1H-indol-3-yl)isoxazole-3-carbohydrazide], the “AChE IC50” value in data set [1] is given as “no potency”.
